In series [1] the test system is Nucleic Acid. As to the kind of experiment: Binding affinity to mouse PTEN mRNA assessed as melting temperature at 4 uM by thermal denaturation assay. Format: nucleic-acid assay. The procedure, abridged:
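Duplex with complementary length-matched RNA; UV absorbance versus temperature curves in 100 mM Na+, 10 mM phosphate, 0.1 mM EDTA, 4 μM each strand. Tm is the average of two experiments.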

Series [2] has as its system Mus musculus. As to the kind of experiment: Reduction in PTEN mRNA expression in ip dosed BALB/c mouse liver administered twice a week for 3 weeks measured after 72 hrs of last dose by RT-PCR analysis. Format: functional. An outline of the steps:
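Male Balb/c mice, 6-week-old, ASO in PBS ip twice weekly for 3 weeks, four dose levels. Killed 72 h after last dose. Liver homogenized in guanidine isothiocyanate buffer, RNA column-purified. PTEN RNA by fluorescence qRT-PCR, normalized to cyclophilin A. Errors are SD.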

The nature of series [3]: Reduction in PTEN mRNA expression in mouse bEND.3 cells after 24 hrs by qRT-PCR analysis. Format: functional, cell-based. The following applies: for pIC50: BEND3, 24 h. The procedure, abridged: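 bEnd.3 cells in DMEM/10% FBS, seeded at 1 × 10^4 cells/well the day before. Transfected 4 h at 37 °C with Lipofectin 3 μg/mL in OptiMEM, eight 1:2 dilutions (40 nM to 312.5 pM), then refed with complete medium for 24 h. PTEN RNA by qRT-PCR, normalized to cyclophilin A, as % untreated control. Triplicate plates. IC50 from sigmoidal fit, top 100%, bottom 0%.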
(In general: In qPCR the cycle at which signal appears reflects the starting amount.)

Series [4] deals with Mus musculus. As to the kind of experiment: Reduction in PTEN mRNA expression in BALB/c mouse liver at 37 mg/kg, ip administered once a week for 3 weeks measured after 72 hrs of last dose by RT-PCR analysis. Details: dose 37 mg/kg. Format: functional, organism-based.
Series [5] concerns Mus musculus. Nature of the series: Toxicity in BALB/c mouse assessed as effect on liver weight at 0.5 to 14.8 mg/kg, ip administered twice a week for 3 weeks measured after 72 hrs of last dose. Format: organism-based. Details: dose 0.5-14.8 mg/kg, route intraperitoneal. The following applies: in vivo. An outline of the steps:
(§1)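 Male Balb/c mice, ip ASO in PBS twice weekly for 3 weeks at four dose levels. Body weight recorded before each dose. Killed 3 days after last dose. Organ weights normalized to body weight, expressed relative to the saline-treated group.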

The subject of series [6] is Mus musculus. As to the kind of experiment: Hepatotoxicity in BALB/c mouse assessed as liver ALT level at 0.5 to 14.8 mg/kg, ip administered twice a week for 3 weeks measured after 72 hrs of last dose. Format: toxicity, organism-based. Details: dose 0.5-14.8 mg/kg, route intraperitoneal. The following applies: in vivo. An outline of the steps: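 Male 6-week-old Balb/c mice dosed ip in PBS twice weekly for 3 weeks: 0.7–23 mg/kg (four levels) or 0.5–14.6/14.8 mg/kg. Killed 72 h after final dose. Plasma from cardiac-puncture blood, ALT on clinical bioanalyzer. Errors are SD.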

For series [7], the system named is Mus musculus. Nature of the series: Toxicity in BALB/c mouse assessed as effect on kidney weight at 0.5 to 14.8 mg/kg, ip administered twice a week for 3 weeks measured after 72 hrs of last dose. Format: organism-based. Details: dose 0.5-14.8 mg/kg, route intraperitoneal. Particulars: in vivo. An outline of the steps:
as §1

Series [8] deals with Mus musculus. Nature of the series: Toxicity in BALB/c mouse assessed as effect on body weight at 0.5 to 14.8 mg/kg, ip administered twice a week for 3 weeks measured after 72 hrs of last dose. Format: organism-based. Also noted: dose 0.5-14.8 mg/kg, route intraperitoneal. The following applies: in vivo. An outline of the steps: as §1

The structures appear in SMILES notation. pIC50: −log10 of the molar value. Activity calls are given as the source filed them. No cut-off for these calls is given here.

What is called Tm is the temperature at which the thermal transition is half complete. On to `Cc1cn([C@H]2C[C@H](OP(O)(=S)OC[C@H]3O[C@@H](n4cnc5c(=O)[nH]c(N)nc54)[C@H](O)[C@@H]3OP(O)(=S)OC[C@H]3O[C@@H](n4cnc5c(=O)[nH]c(N)nc54)[C@H](O)[C@@H]3OP(O)(=S)OC[C@H]3O[C@@H](n4ccc(N)nc4=O)[C@H](O)[C@@H]3OP(O)(=S)OC[C@H]3O[C@@H](n4ccc(N)nc4=O)[C@H](O)[C@@H]3OP(O)(=S)OC[C@H]3O[C@@H](n4cc(C)c(=O)[nH]c4=O)C[C@@H]3O)[C@@H](COP(O)(=S)O[C@H]3[C@@H](O)[C@H](n4ccc(N)nc4=O)O[C@@H]3COP(O)(=S)O[C@H]3[C@@H](O)[C@H](n4cnc5c(N)ncnc54)O[C@@H]3COP(O)(=S)O[C@H]3[C@@H](O)[C@H](n4ccc(N)nc4=O)O[C@@H]3COP(O)(=S)O[C@H]3[C@@H](O)[C@H](n4cnc5c(=O)[nH]c(N)nc54)O[C@@H]3COP(O)(=S)O[C@H]3[C@@H](O)[C@H](n4cnc5c(N)ncnc54)O[C@@H]3COP(O)(=S)O[C@H]3C[C@H](n4cc(C)c(=O)[nH]c4=O)O[C@@H]3COP(O)(=S)O[C@H]3C[C@H](n4cc(C)c(=O)[nH]c4=O)O[C@@H]3COP(O)(=S)O[C@H]3[C@@H](O)[C@H](n4ccc(N)nc4=O)O[C@@H]3CO)O2)c(=O)[nH]c1=O` (stereo not given in full), for which the Tm in series [1] was determined as 48.5 °C.
The term ED50 denotes the dose at which the effect has come halfway, by size or by number of responders. A low value points to greater potency. Broadly, the pIC50 is the IC50 on a negative log10 scale, so that one unit is a factor of ten. A high value points to a low IC50. The molecule `COCCO[C@@H]1[C@H](O)[C@@H](COP(O)(=S)O[C@H]2[C@@H](OCCOC)[C@H](n3ccc(N)nc3=O)O[C@@H]2COP(O)(=S)O[C@H]2[C@@H](O)[C@H](n3ccc(N)nc3=O)O[C@@H]2COP(O)(=S)O[C@H]2[C@@H](O)[C@H](n3cnc4c(=O)[nH]c(N)nc43)O[C@@H]2COP(O)(=S)O[C@H]2[C@@H](O)[C@H](n3cnc4c(=O)[nH]c(N)nc43)O[C@@H]2COP(O)(=S)O[C@H]2C[C@H](n3cc(C)c(=O)[nH]c3=O)O[C@@H]2COP(O)(=S)O[C@H]2[C@@H](O)[C@H](n3ccc(N)nc3=O)O[C@@H]2COP(O)(=S)O[C@H]2[C@@H](O)[C@H](n3cnc4c(N)ncnc43)O[C@@H]2COP(O)(=S)O[C@H]2[C@@H](O)[C@H](n3ccc(N)nc3=O)O[C@@H]2COP(O)(=S)O[C@H]2[C@@H](O)[C@H](n3cnc4c(=O)[nH]c(N)nc43)O[C@@H]2COP(O)(=S)O[C@H]2[C@@H](O)[C@H](n3cnc4c(N)ncnc43)O[C@@H]2COP(O)(=S)O[C@H]2C[C@H](n3cc(C)c(=O)[nH]c3=O)O[C@@H]2COP(O)(=S)O[C@H]2[C@@H](OCCOC)[C@H](n3ccc(=O)[nH]c3=O)O[C@@H]2COP(O)(=S)O[C@H]2[C@@H](OCCOC)[C@H](n3ccc(N)nc3=O)O[C@@H]2CO)O[C@H]1n1ccc(=O)[nH]c1=O` (stereo not given in full) showed an ED50 in series [2] above 45 mg/kg. For the same molecule, the Tm in series [1] was determined as 51.3 °C. In addition, in series [3], the Activity entry is “Dose-dependent effect” and the pIC50 is 7.46.
For the molecule `Cc1cn([C@@H]2O[C@]3(CO)CNO[C@@H]2[C@@H]3OP(O)(=S)OC[C@]23CNO[C@@H]([C@H](n4cc(C)c(=O)[nH]c4=O)O2)[C@@H]3OP(O)(=S)OC[C@H]2O[C@@H](n3cc(C)c(=O)[nH]c3=O)C[C@@H]2OP(O)(=S)OC[C@H]2O[C@@H](n3cnc4c(N)ncnc43)[C@H](O)[C@@H]2OP(O)(=S)OC[C@H]2O[C@@H](n3cnc4c(=O)[nH]c(N)nc43)[C@H](O)[C@@H]2OP(O)(=S)OC[C@H]2O[C@@H](n3ccc(N)nc3=O)[C@H](O)[C@@H]2OP(O)(=S)OC[C@H]2O[C@@H](n3cnc4c(N)ncnc43)[C@H](O)[C@@H]2OP(O)(=S)OC[C@H]2O[C@@H](n3ccc(N)nc3=O)[C@H](O)[C@@H]2OP(O)(=S)OC[C@H]2O[C@@H](n3cc(C)c(=O)[nH]c3=O)C[C@@H]2OP(O)(=S)OC[C@H]2O[C@@H](n3cnc4c(=O)[nH]c(N)nc43)[C@H](O)[C@@H]2OP(O)(=S)OC[C@H]2O[C@@H](n3cnc4c(=O)[nH]c(N)nc43)[C@H](O)[C@@H]2OP(O)(=S)OC[C@H]2O[C@@H](n3ccc(N)nc3=O)[C@H](O)[C@@H]2OP(O)(=S)OC[C@]23CNO[C@@H]([C@H](n4cc(C)c(N)nc4=O)O2)[C@@H]3OP(O)(=S)OC[C@]23CNO[C@@H]([C@H](n4cc(C)c(=O)[nH]c4=O)O2)[C@@H]3O)c(=O)nc1N` (stereo not given in full), the ED50 in series [2] was above 37 mg/kg. Further, in series [1], the Tm was 57.7 °C. Further, the result in series [4] was inactive. Further, in series [3], the Activity result is “Dose-dependent effect” and the pIC50 was 8.49.
With `Cc1cn([C@H]2C[C@H](OP(O)(=S)OC[C@H]3O[C@@H](n4cnc5c(=O)[nH]c(N)nc54)[C@H](O)[C@@H]3OP(O)(=S)OC[C@H]3O[C@@H](n4cnc5c(=O)[nH]c(N)nc54)[C@H](O)[C@@H]3OP(O)(=S)OC[C@H]3O[C@@H](n4ccc(N)nc4=O)[C@H](O)[C@@H]3OP(O)(=S)OC[C@]34CO[C@@H]([C@H](n5ccc(N)nc5=O)O3)[C@@H]4OP(O)(=S)OC[C@]34CO[C@@H]([C@H](n5ccc(=O)[nH]c5=O)O3)[C@@H]4O)[C@@H](COP(O)(=S)O[C@H]3[C@@H](O)[C@H](n4ccc(N)nc4=O)O[C@@H]3COP(O)(=S)O[C@H]3[C@@H](O)[C@H](n4cnc5c(N)ncnc54)O[C@@H]3COP(O)(=S)O[C@H]3[C@@H](O)[C@H](n4ccc(N)nc4=O)O[C@@H]3COP(O)(=S)O[C@H]3[C@@H](O)[C@H](n4cnc5c(=O)[nH]c(N)nc54)O[C@@H]3COP(O)(=S)O[C@H]3[C@@H](O)[C@H](n4cnc5c(N)ncnc54)O[C@@H]3COP(O)(=S)O[C@H]3C[C@H](n4cc(C)c(=O)[nH]c4=O)O[C@@H]3COP(O)(=S)O[C@H]3[C@H]4OC[C@@]3(COP(O)(=S)O[C@H]3[C@H]5OC[C@@]3(CO)O[C@H]5n3ccc(N)nc3=O)O[C@H]4n3ccc(=O)[nH]c3=O)O2)c(=O)[nH]c1=O` (stereo not given in full), in series [1], the Tm amounted to 58 °C.
For the molecule `Cc1cn([C@@H]2O[C@]3(CO)CON(C)[C@@H]2[C@@H]3OP(O)(=S)OC[C@]23CON(C)[C@@H]([C@H](n4cc(C)c(=O)[nH]c4=O)O2)[C@@H]3OP(O)(=S)OC[C@H]2O[C@@H](n3cc(C)c(=O)[nH]c3=O)C[C@@H]2OP(O)(=S)OC[C@H]2O[C@@H](n3cnc4c(N)ncnc43)[C@H](O)[C@@H]2OP(O)(=S)OC[C@H]2O[C@@H](n3cnc4c(=O)[nH]c(N)nc43)[C@H](O)[C@@H]2OP(O)(=S)OC[C@H]2O[C@@H](n3ccc(N)nc3=O)[C@H](O)[C@@H]2OP(O)(=S)OC[C@H]2O[C@@H](n3cnc4c(N)ncnc43)[C@H](O)[C@@H]2OP(O)(=S)OC[C@H]2O[C@@H](n3ccc(N)nc3=O)[C@H](O)[C@@H]2OP(O)(=S)OC[C@H]2O[C@@H](n3cc(C)c(=O)[nH]c3=O)C[C@@H]2OP(O)(=S)OC[C@H]2O[C@@H](n3cnc4c(=O)[nH]c(N)nc43)[C@H](O)[C@@H]2OP(O)(=S)OC[C@H]2O[C@@H](n3cnc4c(=O)[nH]c(N)nc43)[C@H](O)[C@@H]2OP(O)(=S)OC[C@H]2O[C@@H](n3ccc(N)nc3=O)[C@H](O)[C@@H]2OP(O)(=S)OC[C@]23CON(C)[C@@H]([C@H](n4cc(C)c(N)nc4=O)O2)[C@@H]3OP(O)(=S)OC[C@]23CON(C)[C@@H]([C@H](n4cc(C)c(=O)[nH]c4=O)O2)[C@@H]3O)c(=O)nc1N` (stereo not given in full), the Activity result in series [5] was “Non-toxic”; in series [2], “Dose-dependent effect”; in series [6] it was “Non-toxic”; in series [7] it was “Non-toxic”; in series [8], “Non-toxic”; in series [3], “Dose-dependent effect”. In series [2], this molecule returned an ED50 of 11 mg/kg. Moreover, the Tm in series [1] came out at 55.4 °C. This molecule gave a pIC50 in series [3] of 8.47.

These data come from ChEMBL document CHEMBL1156266, “Antisense oligonucleotides containing conformationally constrained 2',4'-(N-methoxy)aminomethylene and 2',4'-aminooxymethylene and 2'-O,4'-C-aminomethylene bridged nucleoside analogues show improved potency in animal models” (J Med Chem, 2010).
